Measured values reported in ChEMBL document CHEMBL1138311, “Design and synthesis of novel and potent inhibitors of the type II transmembrane serine protease, matriptase, based upon the sunflower trypsin inhibitor-1” (J Med Chem, 2007).
pKi: −log10 of the molar value. Calls of active or inactive are those of the source. The calls are words filed in the database; no cut-off is given here.

Key:
[1] = target: Prothrombin (Bos taurus, UniProt P00735); test: (§1) Inhibition of bovine thrombin
Method in brief: (§2)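 Room-temperature fluorogenic assay in 100 mM Tris-HCl (pH 8.5) with 100 mg/mL BSA. Enzyme and inhibitor were preincubated, then N-tBoc-Leu-Arg-Arg-AMC substrate was added. Hydrolysis was followed by fluorescence (ex 360 nm, em 480 nm) at six to seven inhibitor concentrations. Ki was taken from Dixon plots of two data sets at different substrate concentrations.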

[2] = Selectivity for human matriptase over bovine thrombin
Method in brief: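 Enzyme was preincubated with inhibitor before substrate addition. Matriptase substrate: t-Boc-Gln-Ala-Arg-AMC; thrombin substrate: N-tBoc-Leu-Arg-Arg-AMC. AMC release read at ex 360/em 480 nm over six to seven inhibitor concentrations. Ki from Dixon plots using two substrate concentrations.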

[3] = target: Prothrombin (Bos taurus) (UniProt P00735); test: as §1; method in brief: as §2
[4] = target: T1, Suppressor of tumorigenicity 14 protein (Homo sapiens, UniProt Q9Y5Y6); test: Inhibition of human matriptase
T1 sequence (Q9Y5Y6 whole entry): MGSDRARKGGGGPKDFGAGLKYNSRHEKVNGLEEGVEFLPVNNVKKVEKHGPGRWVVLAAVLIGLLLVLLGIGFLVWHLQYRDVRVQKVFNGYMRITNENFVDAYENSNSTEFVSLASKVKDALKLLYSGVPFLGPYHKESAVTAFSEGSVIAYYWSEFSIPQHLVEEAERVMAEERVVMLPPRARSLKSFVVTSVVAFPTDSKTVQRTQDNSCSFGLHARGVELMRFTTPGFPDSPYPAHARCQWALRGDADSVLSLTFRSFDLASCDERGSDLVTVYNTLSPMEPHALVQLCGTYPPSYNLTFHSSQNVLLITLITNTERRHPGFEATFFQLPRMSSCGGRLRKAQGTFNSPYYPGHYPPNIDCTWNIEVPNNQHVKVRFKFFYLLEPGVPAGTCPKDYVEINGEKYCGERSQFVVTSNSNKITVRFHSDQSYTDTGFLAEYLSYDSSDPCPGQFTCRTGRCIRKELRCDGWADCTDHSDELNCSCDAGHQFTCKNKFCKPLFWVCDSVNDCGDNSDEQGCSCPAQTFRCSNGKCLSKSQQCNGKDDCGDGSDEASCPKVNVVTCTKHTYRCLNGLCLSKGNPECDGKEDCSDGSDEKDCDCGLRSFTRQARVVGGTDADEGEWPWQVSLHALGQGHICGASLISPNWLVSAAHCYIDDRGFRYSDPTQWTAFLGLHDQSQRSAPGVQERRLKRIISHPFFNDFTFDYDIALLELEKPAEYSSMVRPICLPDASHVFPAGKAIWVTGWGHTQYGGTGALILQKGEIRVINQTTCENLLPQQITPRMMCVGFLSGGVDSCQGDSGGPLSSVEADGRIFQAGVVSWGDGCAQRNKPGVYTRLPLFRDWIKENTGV
Method in brief: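 Run at room temperature in 100 mM Tris-HCl (pH 8.5) with 100 mg/mL BSA. Enzyme and inhibitor were preincubated, then t-Boc-Gln-Ala-Arg-AMC was added and fluorescence read at ex 360 nm, em 480 nm over six to seven inhibitor concentrations. Ki came from Dixon plots at two substrate concentrations. A second format used purified matriptase with t-Boc-Gln-Ala-Arg-AFC in 100 mM Tris (pH 8.3) with BSA.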

Row | pKi [1] | Ratio Ki [2] | Activity [3] | pKi [4] | Structure (SMILES)
1 | 5.12 | 8.9 |  |  | CC[C@H](C)[C@@H]1NC(=O)[C@@H]2CCCN2C(=O)[C@@H]2CCCN2C(=O)[C@H]([C@@H](C)CC)NC(=O)[C@H](CO)NC(=O)[C@H](CCCCN)NC(=O)[C@H]([C@@H](C)O)NC(=O)[C@@H]2CSSC[C@H](NC1=O)C(=O)N[C@@H](Cc1ccccc1)C(=O)N1CCC[C@@H]1C(=O)N[C@@H](CC(=O)O)C(=O)NCC(=O)N[C@@H](CCCCNC(=N)N)C(=O)N2
2 |  |  | inactive |  | CC[C@H](C)[C@@H]1NC(=O)[C@@H]2CCCN2C(=O)[C@@H]2CCCN2C(=O)[C@H]([C@@H](C)CC)NC(=O)[C@H](CO)NC(=O)[C@H](CCCN)NC(=O)[C@H]([C@@H](C)O)NC(=O)[C@@H]2CSSC[C@H](NC1=O)C(=O)N[C@@H](Cc1ccccc1)C(=O)N1CCC[C@@H]1C(=O)N[C@@H](CC(=O)O)C(=O)NCC(=O)N[C@@H](CCCNC(=N)N)C(=O)N2
3 | 3.79 | 1.8 |  |  | CC[C@H](C)[C@@H]1NC(=O)[C@@H]2CCCN2C(=O)[C@@H]2CCCN2C(=O)[C@H]([C@@H](C)CC)NC(=O)[C@H](CO)NC(=O)[C@H](CCCCN)NC(=O)[C@H]([C@@H](C)O)NC(=O)[C@@H]2CSSC[C@H](NC1=O)C(=O)N[C@@H](Cc1ccccc1)C(=O)N1CCC[C@@H]1C(=O)N[C@@H](CC(=O)O)C(=O)NCC(=O)N[C@@H](Cc1ccc(NC(=N)N)cc1)C(=O)N2
4 | 6.07 | 0.18 |  |  | CC[C@H](C)[C@@H]1NC(=O)[C@@H]2CCCN2C(=O)[C@@H]2CCCN2C(=O)[C@H]([C@@H](C)CC)NC(=O)[C@H](CO)NC(=O)[C@H](CCCNC(=N)N)NC(=O)[C@H]([C@@H](C)O)NC(=O)[C@@H]2CSSC[C@H](NC1=O)C(=O)N[C@@H](Cc1ccccc1)C(=O)N1CCC[C@@H]1C(=O)N[C@@H](CC(=O)O)C(=O)NCC(=O)N[C@@H](CCCNC(=N)N)C(=O)N2
5 | 4.79 | 36 |  |  | CC[C@H](C)[C@@H]1NC(=O)[C@@H]2CCCN2C(=O)[C@@H]2CCCN2C(=O)[C@H]([C@@H](C)CC)NC(=O)[C@H](CO)NC(=O)[C@H](CCCCN)NC(=O)[C@H]([C@@H](C)O)NC(=O)[C@@H]2CSSC[C@H](NC1=O)C(=O)N[C@@H](Cc1ccc3ccccc3c1)C(=O)N1CCC[C@@H]1C(=O)N[C@@H](CC(=O)O)C(=O)NCC(=O)N[C@@H](CCCNC(=N)N)C(=O)N2
6 |  | 50 |  |  | CC[C@H](C)[C@@H]1NC(=O)[C@@H]2CCCN2C(=O)[C@@H]2CCCN2C(=O)[C@H]([C@@H](C)CC)NC(=O)[C@H](CO)NC(=O)[C@H](CCCCN)NC(=O)[C@H]([C@@H](C)O)NC(=O)[C@@H]2CSSC[C@H](NC1=O)C(=O)N[C@@H](Cc1ccccc1)C(=O)N1CCC[C@@H]1C(=O)N[C@@H](CC(=O)O)C(=O)NCC(=O)N[C@@H](CCCNC(=N)N)C(=O)N2
7 | 3.08 | 37 |  |  | CC[C@H](C)[C@@H]1NC(=O)[C@@H]2CCCN2C(=O)[C@@H]2CCCN2C(=O)[C@H]([C@@H](C)CC)NC(=O)[C@H](CO)NC(=O)[C@H](CCCCN)NC(=O)[C@H]([C@@H](C)O)NC(=O)[C@@H]2CSSC[C@H](NC1=O)C(=O)N[C@@H](Cc1ccccc1)C(=O)N1CCC[C@@H]1C(=O)N[C@@H](CC(=O)O)C(=O)NCC(=O)N[C@@H](CCCNC(N)=O)C(=O)N2
8 | 4.47 | 37.8 |  |  | CC[C@H](C)[C@@H]1NC(=O)[C@@H]2CCCN2C(=O)[C@@H]2CCCN2C(=O)[C@H]([C@@H](C)CC)NC(=O)[C@H](CO)NC(=O)[C@H](CCCCN)NC(=O)[C@H]([C@@H](C)O)NC(=O)[C@@H]2CSSC[C@H](NC1=O)C(=O)N[C@@H](Cc1c(F)c(F)c(F)c(F)c1F)C(=O)N1CCC[C@@H]1C(=O)N[C@@H](CC(=O)O)C(=O)NCC(=O)N[C@@H](CCCNC(=N)N)C(=O)N2
9 | 4.39 | 0.38 |  |  | CC[C@H](C)[C@@H]1NC(=O)[C@@H]2CCCN2C(=O)[C@@H]2CCCN2C(=O)[C@H]([C@@H](C)CC)NC(=O)[C@H](CO)NC(=O)[C@H](CCCCN)NC(=O)[C@H]([C@@H](C)O)NC(=O)[C@H](CO)NC(=O)[C@H](CCCNC(=N)N)NC(=O)CNC(=O)[C@H](CC(=O)O)NC(=O)[C@H]2CCCN2C(=O)[C@H](Cc2ccccc2)NC(=O)[C@H](CO)NC1=O
10 | 4.34 | 1.6 |  |  | CC[C@H](C)[C@@H]1NC(=O)[C@@H]2CCCN2C(=O)[C@@H]2CCCN2C(=O)[C@H]([C@@H](C)CC)NC(=O)[C@H](CO)NC(=O)[C@H](CCCCCN)NC(=O)[C@H]([C@@H](C)O)NC(=O)[C@@H]2CSSC[C@H](NC1=O)C(=O)N[C@@H](Cc1ccccc1)C(=O)N1CCC[C@@H]1C(=O)N[C@@H](CC(=O)O)C(=O)NCC(=O)N[C@@H](CCCNC(=N)N)C(=O)N2
11 | 4.59 | 25.6 |  |  | CC[C@H](C)[C@@H]1NC(=O)[C@@H]2CCCN2C(=O)[C@@H]2CCCN2C(=O)[C@H]([C@@H](C)CC)NC(=O)[C@H](CO)NC(=O)[C@H](CCCCN)NC(=O)[C@H]([C@@H](C)O)NC(=O)[C@@H]2CSSC[C@H](NC1=O)C(=O)N[C@@H](Cc1ccc(-c3ccccc3)cc1)C(=O)N1CCC[C@@H]1C(=O)N[C@@H](CC(=O)O)C(=O)NCC(=O)N[C@@H](CCCNC(=N)N)C(=O)N2
12 | 5.00 | 62.5 |  | 6.80 | CC[C@H](C)[C@@H]1NC(=O)[C@@H]2CCCN2C(=O)[C@@H]2CCCN2C(=O)[C@H]([C@@H](C)CC)NC(=O)[C@H](CO)NC(=O)[C@H](CCCCN)NC(=O)[C@H]([C@@H](C)O)NC(=O)[C@@H]2CSCSC[C@H](NC1=O)C(=O)N[C@@H](Cc1ccccc1)C(=O)N1CCC[C@@H]1C(=O)N[C@@H](CC(=O)O)C(=O)NCC(=O)N[C@@H](CCCNC(=N)N)C(=O)N2
